# Compounds with a hit are over-represented: about 3.8% of the library has one in this group of screens.
# Kir21 block: inhibitors of mouse Kir2.1 inward-rectifier potassium channel; B-score at 10 µM; actives 0.85% (n = 310,000); HEK293-Kir2.1, FluxOR thallium flux fluorescence; hits give low values;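 active means fluorescence ratio B-score at or below minus 3 SD of library scores, with starting-brightness B-score within 2 SD, cut at about -4.2 in these data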;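 further: channel flux triggered by added potassium and thallium sulfate stimulus; B-score of peak minus minimum fluorescence over baseline after thallium stimulus; more negative B-score means stronger Kir2.1 block with less thallium influx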
# KCNQ1 block: human KCNQ1 channel inhibition | P51787 | CHO-K1 KCNQ1, FluxOR thallium flux fluorescence; hits give high values | B-score at 10 µM | actives 1.3% (n = 310,000);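 active means compounds whose thallium flux B-score, printed positive for inhibition, exceeds three library SD while starting fluorescence stays within three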;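 further: channel opened by potassium depolarization with thallium stimulus after 20 min compound exposure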
# KCNK9 inh: blocks the human KCNK9 two-pore domain potassium channel; Q9NPC2; HEK293 KCNK9, FluxOR thallium flux fluorescence; hits give low values; B-score at 10 µM; actives 1.2% (n = 310,000);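 active means ratio B-score over 3 SD below the library mean, with starting fluorescence within 5 SD of its mean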;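 further: negative B-score means less thallium flux so channel inhibition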
# KCNQ1 pot: human KCNQ1 channel potentiation or activation. B-score at 10 µM. P51787. AID 2648. actives 0.35% (n = 310,000). CHO-K1 KCNQ1, thallium flux FluxOR fluorescence; hits give high values;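 active means fluorescence ratio B-score, a plate-corrected score, at least three library SD, with initial intensity B-score within 5 SD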
#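 Assay system: CHO-K1 cells stably expressing KCNQ1; Medium: assay buffer with matched DMSO; Also added: K+/Tl+ depolarizing stimulus; Dosing: single dose; Timing: dye 90 min, compound 20 min, room temperature; Measured by: kinetic FluxOR thallium fluorescence, 10-s 1-Hz baseline, 110-s post-stimulus read; Read-out: peak-minus-minimum fluorescence over initial fluorescence, negative-control normalized, B-scored.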
# hERG rescue: shields human hERG channel from block by proarrhythmic agents | activation (rescue from dofetilide block), less the hit threshold, % at 10 µM | actives 0.51% (n = 310,000) | CHO-hERG, FluxOR thallium flux, dofetilide IC70 present | Q12809;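 active means activation above the mean of controls blocked by dofetilide plus 5 SD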;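 further: thallium influx through hERG after potassium depolarization seen as dye fluorescence rise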
# Target sequence (Q12809 whole entry, looked up): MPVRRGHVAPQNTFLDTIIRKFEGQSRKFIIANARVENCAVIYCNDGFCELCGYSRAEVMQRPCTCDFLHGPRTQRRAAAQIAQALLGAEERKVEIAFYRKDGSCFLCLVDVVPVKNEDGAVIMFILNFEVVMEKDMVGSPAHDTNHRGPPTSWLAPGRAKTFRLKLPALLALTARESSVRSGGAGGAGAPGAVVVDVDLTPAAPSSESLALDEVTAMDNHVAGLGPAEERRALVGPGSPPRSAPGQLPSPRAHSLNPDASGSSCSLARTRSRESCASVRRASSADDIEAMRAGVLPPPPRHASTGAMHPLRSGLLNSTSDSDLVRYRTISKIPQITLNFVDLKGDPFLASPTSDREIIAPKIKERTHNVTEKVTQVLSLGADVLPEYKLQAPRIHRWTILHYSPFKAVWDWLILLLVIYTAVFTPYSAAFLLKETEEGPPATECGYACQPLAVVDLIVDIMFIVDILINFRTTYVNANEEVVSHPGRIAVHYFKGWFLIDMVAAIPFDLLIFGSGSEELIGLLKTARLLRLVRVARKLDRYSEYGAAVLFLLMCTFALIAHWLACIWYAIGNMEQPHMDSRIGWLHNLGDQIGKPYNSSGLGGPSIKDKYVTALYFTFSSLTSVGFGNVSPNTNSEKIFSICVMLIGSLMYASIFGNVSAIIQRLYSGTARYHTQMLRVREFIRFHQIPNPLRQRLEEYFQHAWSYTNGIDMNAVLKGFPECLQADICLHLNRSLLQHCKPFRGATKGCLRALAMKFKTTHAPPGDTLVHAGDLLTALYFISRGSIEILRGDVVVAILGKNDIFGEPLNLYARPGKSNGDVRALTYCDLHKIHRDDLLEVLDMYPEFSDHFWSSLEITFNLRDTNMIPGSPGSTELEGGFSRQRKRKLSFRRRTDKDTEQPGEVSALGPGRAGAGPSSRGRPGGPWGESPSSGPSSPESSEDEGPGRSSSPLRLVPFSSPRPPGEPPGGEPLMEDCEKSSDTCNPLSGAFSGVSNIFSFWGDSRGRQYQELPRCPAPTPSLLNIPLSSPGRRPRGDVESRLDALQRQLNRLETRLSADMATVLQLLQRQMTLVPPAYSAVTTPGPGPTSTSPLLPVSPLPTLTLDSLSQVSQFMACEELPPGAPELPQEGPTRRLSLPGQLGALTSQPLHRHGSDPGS
# KCNK3 inh: human KCNK3 channel inhibition, primary screen; O14649; CHO-KCNK3 thallium flux, FluxOR fluorescence; hits give low values; B-score at 10 µM; actives 0.84% (n = 340,000);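 active means B-score under library mean minus 4 SD, starting fluorescence ratio at most library mean plus 5 SD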;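 further: more negative B-score means stronger inhibition of thallium flux through KCNK3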
# KCNK9 block conf: confirmation of human KCNK9 potassium channel inhibitors. shares compounds with KCNK9 inh. HEK293 KCNK9 cells, FluxOR thallium flux fluorescence. inhibition, % at 10 µM. actives 43% (n = 4,900). AID 492992;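 active means thallium signal inhibited by more than 5 SD of the compound-free buffer control wells, on both duplicate plates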;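 further: 0% = assay buffer control wells without compound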
# Kir2-1 spec: selectivity of KCNK9 modulators against mouse Kir2.1. shares compounds with KCNK9 inh. inhibition, % at 10 µM. actives 4% (n = 4,900). Kir2.1 cells, FluxOR thallium flux fluorescence;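 active means thallium signal drop more than 5 SD beyond the mean of the no-compound control wells, seen in both duplicate plates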;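 further: signal is fluorescence rise after thallium addition divided by baseline fluorescence; plate controls were assay buffer only for no effect and full block by chlorpromazine control for full effect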
# KCNK9 uninduced: second check of KCNK9 modulator effects in non-induced HEK293 cells | inhibition, % at 10 µM | shares compounds with KCNK9 inh | actives 40% (n = 4,900) | AID 492997 | FluxOR thallium flux;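 active means thallium signal drop beyond 5 SD of the untreated control mean, on both duplicate plates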;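 further: plate controls were buffer only IC0 wells for no effect and SID17386958 at its maximal inhibitory level for full effect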
# * = called active by the depositor; i = inactive; nt = no result shown.
SMILES,Kir21 block,KCNQ1 block,KCNK9 inh,KCNQ1 pot,hERG rescue,KCNK3 inh,KCNK9 block conf,Kir2-1 spec,KCNK9 uninduced
Cc1cc(C)cc(NC(=O)CN2CCc3cc4c(cc3C2C)OCCCO4)c1 (stereo not given),0.02,i,i,i,-8,i,i,i,i
Cc1ccc(N(CCCCN2C(=O)c3ccccc3C2=O)C(=O)c2cccs2)cc1,0.3,i,i,i,-11,i,i,i,i
COCCn1c(=NC(=O)C2COc3ccccc3O2)sc2cc(S(N)(=O)=O)ccc21 (stereo not given),1.6,i,i,i,-10,i,nt,nt,nt
Cc1cc(C)c2oc(=O)cc(CN3CCCCC3)c2c1,-0.82,i,i,i,-1,i,i,i,i
COc1ccc(/C=N\NC(=O)c2ccc(-c3ccccc3)cc2)cc1COC(C)=O,-0.87,i,i,i,-11,i,nt,nt,nt
CC(=O)c1c(C)nc2ccc(Br)cc2c1-c1ccccc1,-3.3,i,i,i,-14,i,nt,nt,nt
CN(CC(=O)Nc1ccccc1C(F)(F)F)C(=O)COc1cccnc1[N+](=O)[O-],-0.58,i,i,i,-1,i,nt,nt,nt
COC(=O)C1=C(C)NC(=O)NC1c1ccc(-c2ccc(Cl)cc2)o1 (stereo not given),-0.32,i,i,i,-12,i,nt,nt,nt
CSc1ccc(C(=O)C2CCCN(Cc3cccn3-c3cccnc3)C2)cc1 (stereo not given),-3.3,i,i,i,-1,i,i,i,i
Oc1ccc(N=Nc2ccc3c(c2)OCCO3)c2ncccc12,1.1,i,i,15*,29*,i,i,i,i
CCOCCCNC(=S)N1CCCN(c2nc3cc(C)ccc3cc2C#N)CC1,-1.4,i,i,i,-12,i,i,i,i
Cc1ccc(N=CC2=C(O)CC(c3ccc(Cl)cc3)CC2=O)cc1 (stereo not given),1.8,i,i,i,-6,i,nt,nt,nt
CCOC(=O)C1=C(C)N=c2s/c(=C\c3ccc(OCC(=O)O)cc3)c(=O)n2C1c1ccccc1 (stereo not given),1.9,i,i,i,-11,i,i,i,i
COc1ccc(CNC(=O)C(C)N(Cc2ccccc2OC)C(=O)c2snc(C(N)=O)c2N)cc1 (stereo not given),-0.48,i,i,i,-10,i,nt,nt,nt
CCCCN(CC)C(=O)CSc1nc2ccccc2c(=O)n1CC1COc2ccccc2O1 (stereo not given),1.4,i,i,i,-18,i,i,i,i
COc1ccc(Br)cc1[C@H]1[C@@H]2C=CCC[C@@]2(C)C(=O)N1Cc1ccccc1,0.04,i,-15*,i,-11,i,66%*,i,49%*
CCNC(=S)N1CCN(Cc2ccc3c(c2)OCO3)CC1,1.7,i,i,i,-6,i,nt,nt,nt
COC(=O)C(NC(=O)c1ccccc1C)(Nc1ncc(S(=O)(=O)c2ccc([N+](=O)[O-])cc2)s1)C(F)(F)F (stereo not given),0.34,i,i,i,-12,i,i,i,i
Fc1ccc(N=c2ssnc2Cl)c(F)c1,0.17,i,i,i,-13,i,i,i,i
Fc1cc(Br)ccc1Nc1nc2ccccc2n2nnnc12,0.86,i,i,i,-11,i,nt,nt,nt
Clc1cccc(COn2c(-c3ccc(Cl)cc3Cl)nc3ncccc32)c1,-2.3,i,-8.8*,i,-11,i,46%*,i,35%*
O=c1c2ccccc2c(-c2cccc(C(F)(F)F)c2)nn1-c1ccccc1,0.09,i,-8.8*,i,-11,i,38%*,i,43%*
COc1ccc(C2CC(=O)N3CN(c4ccc(C)c(Cl)c4)CSC3=C2C#N)cc1 (stereo not given),0.13,i,i,i,-9,i,i,i,i

# Screening data: PubChem BioAssay, Johns Hopkins Ion Channel Center
